In the EternaBench riboswitch data:

Assays:
MS2 coat protein [1] = assay: apparent Kd, MS2 coat protein; higher = weaker binding; RNA-MaP array; conditions: designed as: OFF switch for flavin mononucleotide
In short: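 Binding of fluorescently labeled MS2 coat protein, at 1.5 nM to 3 μM and room temperature, was measured with or without input ligand on designed RNAs transcribed on an Illumina sequencing chip from sequenced DNA templates. Apparent Kd was defined as the median of per-cluster binding-curve fits. No design measured on fewer than 10 clusters was kept.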

MS2 coat protein [2] = assay: apparent Kd, MS2 coat protein; higher = weaker binding; RNA-MaP array; FMN 200 µM where present
In short: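 The apparent Kd comes from binding curves fitted cluster by cluster, filtered, and summarised as a median. Those curves followed SNAP-549-labelled MS2 coat protein from 0.7 or 1.5 nM, doubling to 3 µM, on Illumina sequencing-chip clusters where stalled E. coli RNA polymerase had transcribed the designs, without and then with constant ligand. The buffer was 100 mM Tris-HCl pH 7.5, 80 mM KCl, 4 mM MgCl2, BSA, DTT, yeast tRNA and Tween-20, and green signal was normalised to red-channel RNA signal and control-cluster median Fmax.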

[3] = ligand present: flavin mononucleotide
[4] = designed as: OFF switch for flavin mononucleotide, no ligand
[5] = ligand present: flavin mononucleotide, designed as: OFF switch for flavin mononucleotide
[6] = designed as: ON switch for flavin mononucleotide, no ligand
[7] = ligand present: flavin mononucleotide, designed as: ON switch for flavin mononucleotide

Sequence | apparent Kd (MS2 coat protein [2]; [4]) [nM] | apparent Kd (MS2 coat protein [2]; [5]) [nM] | apparent Kd (MS2 coat protein [2]; [6]) [nM] | apparent Kd (MS2 coat protein [2]; [7]) [nM] | other results
UAGAAUUAAGGAUAUACAGGAUCCGUACAAAUAUUGAUAGGACAUGAGGAUCACCCAUGUAGAAGGUAAGGCAG | – | – | – | – | apparent Kd (MS2 coat protein [1]; no ligand): 21.1 nM; apparent Kd (MS2 coat protein [1]; [3]): 17.2 nM
CAGUGCGACUCAGGAUAUCAGAACACUAAGGCGUGAGAAGGGAGAACGACACAUGAGGAUCACCCAUGUUAGAGGGAAUGCAUG | – | – | – | – | apparent Kd (MS2 coat protein [1]; no ligand): 37.6 nM; apparent Kd (MS2 coat protein [1]; [3]): 43.7 nM
AAAAAGUCAGGAUAUACGAAAAAAAAAAAAAAAAAAAAAAAGUAGAAGGGACAUGAGGAUCACCCAUGUAAAAA | 78.2 | 58.8 | – | – | –
GUAUCAUACCAAGGAUAUUUAGGACUUGUGUAGACAUGAGGAUCACCCAUGUGGCGUUAGUCACGGGAGAAGGUGGUAUGAUAC | – | – | 78.5 | 18.8 | –
CGUACUGAAGUGAGGAUAUUGUCUCGGAUACGAAACAAGAAGGCACAUGAGGAUCACCCAUGUUGACAGUACGA | 15.8 | 13.1 | – | – | –
AGGAAGUAAGGAUAUGCUGCUCGUCACUUGCGUGAUGAGUAGCAGAAGGUACAUGAGGAUCACCCAUGUAAAAA | 23.7 | 18.5 | – | – | –
UCAACUCCCGUCAGGAUAUGUUGCUCUAGGGAGCAGUAGAAGGGACAUGAGGAUCACCCAUGUUAUCCGUGUAU | 17.2 | 20.6 | – | – | –
GUUAAACAUGAGGAUCACCCAUGUAAGGAUAUGCUGCGGUCGCGCUGACGUGACUGCAGCAGAAGGUACAAAUG | 105 | 66.9 | – | – | –
GCUUGUAGAGGAUAUACAAGGGCCUUAGCGAAUAACACCGCACAUGAGGAUCACCCAUGUAGAAGGCUACCACC | 15.6 | 77.6 | – | – | –
GGAGAACAUGAGGAUCACCCAUGUGGAUGGGCGCUAGGAUAUGCGGGAGGGUGAAGAGAAGCAGAAGGAGUGGAUA | – | – | 77.6 | 76.1 | –
UUAAUUUAGUGAUAUUAUGACAUUAGAAGGCUGUACAUGUUGAUACAUGAGGAUCACCCAUGUAUAGAGGAUAUAGACAAUUUU | 39.8 | 93.8 | – | – | –
AUACCUUAUGAGAAGGCGAUCAUGAAACAUGAUCGAGGAUAUCAUGUAAACAUGAGGAUCACCCAUGUAUGGGUAUUAUGGUAA | – | – | 26.5 | 9.1 | –
GGUGUGUCAGGAUAUCAACACACGGCAGCAGCGUUAUGCGUUGAGAAGGGACAUGAGGAUCACCCAUGUGACGG | 46 | 70.9 | – | – | –
GCCAUCGCAUGAGGAUAUGCUCCGGUUUCCGGAGCAGAAGGCAUGUAAUAAAACAUGAGGAUCACCCAUGUAGUUAAGAUGGCA | – | – | 7.94 | 6 | –
GCACUUAAAAUUGAACCGUUUCGAACAUGAGGAUCACCCAUGUAGGAUAUGCUAAUAGUAUUGAAGCAGAAGGACAAUAAGUGC | 6.17 | 5.99 | – | – | –
UUGGACGUCGUAGGAUAUGUAGGAUAUUCCUACAUGAGGAUCACCCAUGUUGACAUGGAAGAAGGACGGAAGGACGAUGUCCAU | – | – | 899 | 18.9 | –
UUGGACGUCGUAGAAUAUGUAGGAUAUUCCUACAUGAGGAUCACCCAUGUUGACAUGGAAGAAGGACAGAAGGACGAUGUCCAU | – | – | 188 | 7.02 | –
GUAGCAUUCUGAGGAUAUGGGUUCCGGAAACGGACAUGAGGAUCACCCAUGUGGCGAAAGCCAUACUAGAAGGCAGUAUGCUAC | – | – | 77.9 | 7.46 | –
AGCUAGUGAGGAUAUACGAACAUGUCAAAAGACGUGAGGGAACAUGAGGAUCACCCAUGUAGAAGGCACUAGCA | 38.8 | 33 | – | – | –
UUACUAUCACAGAAGGGUAGAUAGUAUAUAGAUGCAGGAUAUGUGACAUGAGGAUCACCCAUGUUUCACCGACAUGAGGAUCAC | 60.4 | 66.2 | – | – | –
GCACUUAAGUUAGGAUAUGGAUCGGAAAACGAUCCAGAAGGAAUAUGGGAACAUGAGGAUCACCCAUGUUCCACAGACAAGUGC | – | – | 47.5 | 24.4 | –
UUUUUAUUUAUAGGAUAUGGAAACAUGAGGAUCACCCAUGUAUGAUAAGAUAAAUUAUGAUAUGGCCAGAAGGAUAUUAUUUUU | – | – | 31 | 34.8 | –
GCCUAACAUGAGGAUCACCCAUGUCGUGGGUUGUUAGGAUAUGGACCGCAAAACGCGGUACCAGAAGGAAUAGAAA | – | – | 555 | 297 | –
AUCGAGUAAGGAUAUACAUGAGGAUCACCCAUGUCCGUGAGGUAAGUUUGUGUCCGGCGUAGAAGGUACUGCAU | 52.1 | 121 | – | – | –
ACUAAAGAAGGAUAUACUAACGAACCUCAAACAUAGAUAAAACAUGAGGAUCACCCAUGUAGAAGGUCUAGACU | 31.7 | 39.6 | – | – | –
GCAGUAAAUAAAUGCACAUGAGGAUCACCCAUGUGGGAGGCACAGGAUAUCGCAUCAUAGCGGUGCGAGAAGGGUGAUAAUCUC | – | – | 346 | 72.3 | –
ACAUACAUUCGAGGAUAUCGGUGAACAAAUUAACGAGAAGGCGAAAUACUUUUUAAUCUUAUAAACAUGAGGAUCACCCAUGUA | – | – | 19.9 | 20.7 | –

Sequence | apparent Kd (MS2 coat protein [2]; [4]) [nM] | apparent Kd (MS2 coat protein [2]; [5]) [nM] | apparent Kd (MS2 coat protein [2]; [6]) [nM] | apparent Kd (MS2 coat protein [2]; [7]) [nM] | other results
ACAUGAGGAUCACCCAUGUAUUACAUGGUUAAGUUUAUUAACAGAAGGCGAAAUUACCACUUGGUCGAGGAUAUGUAUUCUAUU | 40.3 | 40.7 | – | – | –
CCUCCCUGAGGAUAUCCACCCUCAUACAUGAGGAUCACCCAUGUUCAUCCGUGGCUACCCGGAGAAGGCAGCUCUG | 57.8 | 49.7 | – | – | –
CAGCGAUAGCUGAAUGGUACAUGGGAGGAUAUGGGUUGACAUGAGGAUCACCCAUGUAAAUAAUACUAGAAGGCCCAUGUACCU | – | – | 191 | 9.38 | –
ACAUGAGGAUCACCCAUGUUCACAUAGGAUAUUGAUUAUAUUGGUUUUAGAAUAGUAAUUAACCUCAAGAAGGAUGCCAGUUCU | – | – | 13.3 | 10 | –
AAGGUGUUAGGAUAUCGUAGUUUGUGGCAGACGGGAUUUUGCGAGAAGGAACAUGAGGAUCACCCAUGUCGGAU | 28.4 | 28.2 | – | – | –
CAGGUAGACUGAGGAUAUACAAAGACCUAGUUUAUCUAGGUCAACAUCACAUGAGGAUCACCCAUGUAGAAGGCAGUCUGCCUG | 15.4 | 24.7 | – | – | –
UGGCCGAAGUUAGGAUAUUGGUUAGGGACGGACUAAGAAGGAGCACAUACAUGAGGAUCACCCAUGUUAGAAGGUUGUCCUCCA | 15.5 | 13.7 | – | – | –
CCUCGACAUGAGGAUCACCCAUGUAAGGAUAUUCUAGGACGUGUUUUUCGUAGCUUUAGAAGAAGGUGCAGGUU | 49.5 | 175 | – | – | –
GGAUGACAAAGUCAUCCUAAACGAACAUGAGGAUCACCCAUGUAGGAUAUGCUACACAAAGUGUAGCAGAAGGACAUGUGCCUU | 37.1 | 269 | – | – | –
AGUUUGCGGCAGGAUAUCCAUCCGCGGUGUGGUGGAGAAGGGCUGACAUGAGGAUCACCCAUGUGCGUCCUGUA | 23.2 | 32.5 | – | – | –
GGCUAGGACAGAGGAUAUACGUGCUAGAGAUACUAGCAAAAUUUCCUCACAUGAGGAUCACCCAUGUAGAAGGCUGUCCUAUCG | 18.4 | 458 | – | – | –
UAGAUGGGAGGAUAUACGUAGAUACAGAUUCAUGUAGUGCUACAUGAGGAUCACCCAUGUAGAAGGCCCGUCUU | 39.4 | 330 | – | – | –
GGUGCGUAUGUGAGGAUAUGCUGGUCCUUGGCUCGGCAGAAGGCACAUGAGGAUCACCCAUGUGGUGUCGUACC | 278 | 50.9 | – | – | –
ACGCCUCCUGUUAGGAUAUGCAUCGGGCUUCCGCAGCAGAAGGAACAUGAGGAUCACCCAUGUCAAAUAAAAUC | 15.3 | 94.4 | – | – | –
UUAUCUCAUGAGAAGGACAUGAGGAUCACCCAUGUAGGAUAUCAUGGGUCAGAGGAAUUGAAUCUAAUGAUUCAAUUACUCUUC | – | – | 60.5 | 10.4 | –
CAUGUCCUCACAGGAUAUGCAAUGUAUUUCAUUGCAGAAGGGUGAACACAUGAGGAUCACCCAUGUGGACAUGAUAUAUUUAAU | – | – | 521 | 69.5 | –
GGAUAGGACAGAGGAUAUACGUGCUAGAGAUACUAGCAAAUAAUCCUUACAUGAGGAUCACCCAUGUAGAAGGCUGUCCUAUCG | 20.2 | 48 | – | – | –
GGUCUUCAAGUCAGGAUAUCGUCUGGUCGGUCUGGCGAGAAGGGACAUGAGGAUCACCCAUGUCGUCUCAUCAG | 25.5 | 40.2 | – | – | –
GUCAGCUCAUGAGGAUAUACAACACUGCUUCGGCAGUGUAUUAAGAUCACAUGAGGAUCACCCAUGUAGAAGGCACGAGCUGAU | 12.9 | 258 | – | – | –
AAAGCGUGAGGAUAUGAGGCGCCGGGCCGGUUGGUGCGGAUUCAGAAGGCACAUGAGGAUCACCCAUGUCGGUA | 41.1 | 96 | – | – | –
GAAUAAUUGAUCCAAUUUAACUACAUGAGGAUCACCCAUGUGCAGGAUAUCGUAAUAUUUAUUUUCGAGAAGGGCAAGAACGGU | 162 | 320 | – | – | –
UUACUCAUGUAAGGAUAUGCAGCCGUUUCGGCUGCAGAAGGUACUAUAAUACAUGAGGAUCACCCAUGUCUAUACAAUAAAGAC | – | – | 62.9 | 26 | –
AGGUGUAGAGGAUAUCGAGUUCUUUACAUGAGGAUCACCCAUGUCCUGGGCACCCAGGACUGAGAAGGCUACACCA | 478 | 180 | – | – | –
CAUACACAUGAGGAUCACCCAUGUGAGGAUAUGAAUACGUUGUCCGUAGGCGACGUGAUCAGAAGGCGCUUGGU | 45.4 | 61.8 | – | – | –
UAUUAAUGCAAGGAUAUGCUAUUAAUUUAUUUUGCAGAAGGUGCAACAUGAGGAUCACCCAUGUUGGAGGGUAU | 22 | 34.3 | – | – | –
UAUUUGUGAGGAUAUGAGUCGUAGAACAAUAGUACUACGUCUCAGAAGGCACAUGAGGAUCACCCAUGUACCUC | 17.9 | 122 | – | – | –
UCUAAUUAGUGAGGAUAUGCAUAAUUUAUAACUGCAGAAGGCACAAACCUCAAGACAUGAGGAUCACCCAUGUGGAAUAUAGAU | 93.8 | 215 | – | – | –
